Measured values: ChEMBL document CHEMBL4052804, “Design and synthesis of piperazine acetate podophyllotoxin ester derivatives targeting tubulin depolymerization as new anticancer agents” (Bioorg Med Chem Lett, 2017)

Columns and labels:
HepG2 = experiment: Cytotoxicity against human HepG2 cells after 24 hrs by MTT assay; type: functional, cell-based; conditions: HepG2, 24 h
Summary of the method: (§1)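 In vitro antiproliferative screen by MTT assay against human MCF-7 breast, HeLa cervical, A549 lung adenocarcinoma and HepG-2 hepatoma cells. Output is the IC50.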

L02 = experiment: Cytotoxicity against human L02 cells after 24 hrs by MTT assay; type: cell-based; conditions: L02, 24 h
Summary of the method: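 Normal human liver L02 cells were tested at multiple concentrations in an MTT assay. Output is the median cytotoxic concentration (CC50).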

MCF7 = experiment: Cytotoxicity against human MCF7 cells after 24 hrs by MTT assay; type: functional, cell-based; conditions: MCF7, 24 h; summary of the method: as §1
A549 = experiment: Cytotoxicity against human A549 cells after 24 hrs by MTT assay; type: functional, cell-based; conditions: A549, 24 h; summary of the method: as §1
HeLa = experiment: Cytotoxicity against human HeLa cells after 24 hrs by MTT assay; type: functional, cell-based; summary of the method: as §1

COc1ccccc1N1CCN(CC(=O)O[C@H]2c3cc4c(cc3[C@@H](c3cc(OC)c(OC)c(OC)c3)[C@H]3C(=O)OC[C@@H]32)OCO4)CC1
IC50 (HepG2): 34.2 µM | IC50 (L02): 90.7 µM | IC50 (MCF7): 48.2 µM | IC50 (A549): 28.6 µM | IC50 (HeLa): > 50 µM

COc1cc([C@@H]2c3cc4c(cc3[C@H](OC(=O)CN3CCN(C(c5ccccc5)c5ccc(Cl)cc5)CC3)[C@H]3COC(=O)[C@H]23)OCO4)cc(OC)c1OC (stereo not given in full)
IC50 (HepG2): 10.9 µM | IC50 (L02): > 100 µM | IC50 (MCF7): 7.75 µM | IC50 (A549): 14.2 µM | IC50 (HeLa): 12.2 µM

COc1ccc(N2CCN(CC(=O)O[C@H]3c4cc5c(cc4[C@@H](c4cc(OC)c(OC)c(OC)c4)[C@H]4C(=O)OC[C@@H]43)OCO5)CC2)cc1
IC50 (HepG2): 25.9 µM | IC50 (L02): 87.9 µM | IC50 (MCF7): 13.5 µM | IC50 (A549): 16.4 µM | IC50 (HeLa): 31.6 µM

COc1cc([C@@H]2c3cc4c(cc3[C@H](OC(=O)CN3CCN(C(c5ccc(F)cc5)c5ccc(F)cc5)CC3)[C@H]3COC(=O)[C@H]23)OCO4)cc(OC)c1OC
IC50 (HepG2): 7.04 µM | IC50 (L02): > 100 µM | IC50 (MCF7): 6.23 µM | IC50 (A549): 13.2 µM | IC50 (HeLa): 9.54 µM

COc1cc([C@@H]2c3cc4c(cc3[C@H](OC(=O)CN3CCN(c5cccc(Cl)c5)CC3)[C@H]3COC(=O)[C@H]23)OCO4)cc(OC)c1OC
IC50 (HepG2): 13.5 µM | IC50 (L02): 99.3 µM | IC50 (MCF7): 9.87 µM | IC50 (A549): 9.26 µM | IC50 (HeLa): 8.3 µM

COc1cc([C@@H]2c3cc4c(cc3[C@@H](O[C@@H]3O[C@@H]5CO[C@@H](C)O[C@H]5[C@H](O)[C@H]3O)[C@H]3COC(=O)[C@H]23)OCO4)cc(OC)c1O [ETOPOSIDE]
IC50 (HepG2): 5.52 µM | IC50 (L02): 7.75 µM | IC50 (MCF7): 2.08 µM | IC50 (A549): 6.21 µM | IC50 (HeLa): 1.58 µM

COc1cc([C@@H]2c3cc4c(cc3[C@H](OC(=O)CN3CCN(c5cccc(C(F)(F)F)c5)CC3)[C@H]3COC(=O)[C@H]23)OCO4)cc(OC)c1OC
IC50 (HepG2): 9.61 µM | IC50 (L02): > 100 µM | IC50 (MCF7): 7.19 µM | IC50 (A549): 10.8 µM | IC50 (HeLa): 6.82 µM

COc1cc([C@@H]2c3cc4c(cc3[C@H](OC(=O)CN3CCN(c5ccc(F)cc5)CC3)[C@H]3COC(=O)[C@H]23)OCO4)cc(OC)c1OC
IC50 (HepG2): 12.6 µM | IC50 (L02): > 100 µM | IC50 (MCF7): 8.49 µM | IC50 (A549): 11.9 µM | IC50 (HeLa): 17.3 µM

COc1cc([C@@H]2c3cc4c(cc3[C@H](OC(=O)CN3CCN(C(c5ccccc5)c5ccccc5)CC3)[C@H]3COC(=O)[C@H]23)OCO4)cc(OC)c1OC
IC50 (HepG2): 16.4 µM | IC50 (L02): 65.8 µM | IC50 (MCF7): 16.5 µM | IC50 (A549): 12.3 µM | IC50 (HeLa): 23.2 µM

COc1cc([C@@H]2c3cc4c(cc3[C@H](OC(=O)CN3CCN(c5ccccc5)CC3)[C@H]3COC(=O)[C@H]23)OCO4)cc(OC)c1OC
IC50 (HepG2): 16.6 µM | IC50 (L02): 75.8 µM | IC50 (MCF7): 22 µM | IC50 (A549): 15.2 µM | IC50 (HeLa): 33 µM

COc1cc([C@@H]2c3cc4c(cc3[C@H](OC(=O)CN3CCN(c5ccc([N+](=O)[O-])cc5)CC3)[C@H]3COC(=O)[C@H]23)OCO4)cc(OC)c1OC
IC50 (HepG2): 6.87 µM | IC50 (L02): > 100 µM | IC50 (MCF7): 9.6 µM | IC50 (A549): 8.15 µM | IC50 (HeLa): 11 µM

COc1cc([C@@H]2c3cc4c(cc3[C@H](OC(=O)CN3CCN(c5cccc(Cl)c5Cl)CC3)[C@H]3COC(=O)[C@H]23)OCO4)cc(OC)c1OC
IC50 (HepG2): 6.15 µM | IC50 (L02): 97.8 µM | IC50 (MCF7): 3.02 µM | IC50 (A549): 7.51 µM | IC50 (HeLa): 7.83 µM

COc1cc([C@@H]2c3cc4c(cc3[C@H](OC(=O)CN3CCN(c5ccc(C)cc5C)CC3)[C@H]3COC(=O)[C@H]23)OCO4)cc(OC)c1OC
IC50 (HepG2): 45.8 µM | IC50 (L02): 93.9 µM | IC50 (MCF7): > 50 µM | IC50 (A549): 34.4 µM | IC50 (HeLa): 23.1 µM

COc1cccc(N2CCN(CC(=O)O[C@H]3c4cc5c(cc4[C@@H](c4cc(OC)c(OC)c(OC)c4)[C@H]4C(=O)OC[C@@H]43)OCO5)CC2)c1
IC50 (HepG2): 36.7 µM | IC50 (L02): > 100 µM | IC50 (MCF7): 12.2 µM | IC50 (A549): 23.2 µM | IC50 (HeLa): 36.7 µM
